ChEMBL document CHEMBL1140253, “Synthesis of functionalized acetophenones as protein tyrosine phosphatase 1B inhibitors” (Bioorg Med Chem Lett, 2005)

These molecules were tested against T1, Tyrosine-protein phosphatase non-receptor type 1 (Mus musculus) (UniProt P35821) (assay: (§1) In vitro inhibitory activity against PTP1B at 100 uM 10 min incubation).
T1 sequence (whole entry): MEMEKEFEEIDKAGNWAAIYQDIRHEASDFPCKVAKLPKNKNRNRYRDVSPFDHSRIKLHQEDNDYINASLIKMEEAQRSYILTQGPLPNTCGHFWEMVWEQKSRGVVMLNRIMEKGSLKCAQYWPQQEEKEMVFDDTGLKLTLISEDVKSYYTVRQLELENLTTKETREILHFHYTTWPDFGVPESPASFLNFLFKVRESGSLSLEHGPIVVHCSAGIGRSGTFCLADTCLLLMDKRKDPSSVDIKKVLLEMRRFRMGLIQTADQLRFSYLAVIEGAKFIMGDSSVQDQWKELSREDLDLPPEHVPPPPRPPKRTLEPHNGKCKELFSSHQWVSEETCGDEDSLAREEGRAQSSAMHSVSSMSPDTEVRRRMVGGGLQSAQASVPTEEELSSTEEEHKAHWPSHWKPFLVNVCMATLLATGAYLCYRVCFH
Method in brief: (§2)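 p-Nitrophenylphosphate (10 mM) as substrate in 50 mM HEPES buffer, pH 7, with 1 mM EDTA and DTT. Compounds tested at 100 µM, with sodium vanadate as reference control. Result given as percent inhibition of phosphatase activity, mean of three independent experiments.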

Molecule	inhibition
O=C(/C=C(\O)c1ccc2occc2c1O)c1ccc(C(F)(F)F)cc1	No inhibition
CC(=O)c1cc2ccoc2cc1O	19.1%
COc1ccc(C(=O)Oc2cc3occc3cc2C(C)=O)cc1OC	No inhibition
C=CCOc1ccc(C(C)=O)c(O)c1	No inhibition
CC(=O)c1ccc(OCC#N)cc1OC(=O)c1ccc(F)cc1	No inhibition
CC(=O)c1ccc2occc2c1OC(=O)c1ccc(C(F)(F)F)cc1	32.4%
COc1cccc(C(=O)Oc2cc3occc3cc2C(C)=O)c1	8.1%
CC(=O)c1ccc(OCCc2ccccc2)cc1O	38.6%
CC(=O)c1ccc2occc2c1OC(=O)c1ccccc1	43.2%
N#CCOc1ccc(/C(O)=C/C(=O)c2ccc(F)cc2)c(O)c1	No inhibition
N#CCOc1ccc(/C(O)=C/C(=O)c2ccccc2)c(O)c1	No inhibition
CC(=O)c1ccc2occc2c1OC(=O)c1ccc(Cl)c(Cl)c1	54.1%
COc1ccc(C(=O)Oc2cc3occc3cc2C(C)=O)cc1	13.5%
CC(=O)c1ccc(OCC#N)cc1O	22.4%
CC(=O)c1cc2ccoc2cc1OC(=O)c1ccc2c(c1)OCO2	34%
CC(=O)c1ccc2occc2c1O	No inhibition
CC(=O)c1ccc(OCC2CO2)cc1O (stereo not drawn)	22.4%
CC(=O)c1ccc(OCC#N)cc1OC(=O)c1ccccc1	12.8%
CC(=O)c1cc2ccoc2cc1OC(=O)c1ccccc1	No inhibition
CC(=O)c1ccc(OCCO)cc1O	No inhibition
O=C(/C=C(\O)c1ccc(OCCc2ccccc2)cc1O)c1ccc(F)cc1	No inhibition
CC(=O)c1ccc(OCCc2ccccc2)cc1OC(=O)c1ccc(F)cc1	No inhibition

The molecules below were run against Tyrosine-protein phosphatase non-receptor type 1 (Mus musculus) (UniProt P35821) (assay: as §1).
Method in brief: as §2

Molecule	inhibition
SODIUM ORTHOVANAD	56.2%
